Source: PubChem
RBBP9 inhibitor – human RBBP9 inhibitors, primary screen, biochemical, fluorescence polarization, FP-Rh probe, HTS | recombinant RBBP9 | inhibition, % at 7.94 µM | 220,000 tested, 0.2% active | AID 1515, 2009;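 active = inhibition above the campaign mean of all tested compounds plus 3 SD, cut at about 14% in these data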;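 also: plate controls were DMSO wells with RBBP9 for no effect and wells lacking RBBP9 protein for full effect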
Target sequence (O75884 whole entry, looked up): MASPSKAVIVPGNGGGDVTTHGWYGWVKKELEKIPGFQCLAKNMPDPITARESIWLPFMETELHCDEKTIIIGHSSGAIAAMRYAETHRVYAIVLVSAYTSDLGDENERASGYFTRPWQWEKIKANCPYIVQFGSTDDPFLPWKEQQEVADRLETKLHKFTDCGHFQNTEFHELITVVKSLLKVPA
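Test system: recombinant human RBBP9; Timing: 30 min then 45 min, 25 °C; Detection: fluorescence polarization; Control set: RBBP9 with DMSO as uninhibited control, no-protein wells as full inhibition; Compound dosing: one concentration, 7.94 µM nominal, 0.794% DMSO; Probe or stimulus: FP-Rh activity-based probe, 375 nM before mixing.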
14-3-3 Bad inh – inhibitors of 14-3-3 zeta/Bad binding, primary screen, biochemical, TR-FRET, bovine 14-3-3 zeta; TR-FRET 14-3-3zeta/Dy647-pBad peptide displacement, 1 h; inhibition, % at 21.7 µM; 220,000 tested, 0.71% active; 14-3-3 protein zeta/delta (Bos taurus), P63103;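 active = inhibition above about 70%, limit read from the data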;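 also: 0% = full 14-3-3 plus peptide FRET controls and 100% = background without 14-3-3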
WT yeast gro inh – growth inhibition of WT strain, primary screen, mitochondrial fusion inhibitor project, WT and mutant strains, chemical genetic; mitochondrial fusion phenotypic screen; inhibition, % at 10 µM; 190,000 tested, 2.1% active; AID 1362, 2008; in the data active = inhibition above about 58%; tested in S. cerevisiae
Cl transport mod – KCC2 cotransporter modulators, thallium flux, primary screen, cell-based, HEK293 KCC2, FluoZin-2 fluorescence, MLSMR; Solute carrier family 12 member 5 (Homo sapiens), Q9H2X9; KCC2 cells, thallium flux FluoZin-2 fluorescence; B-score of Tl+ flux slope (higher = more flux/activation; lower = inhibition) at 10 µM; 190,000 tested, 2.2% active; AID 1456, 2008;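 active = thallium flux slope and its plate-corrected score both differing from the plate sample mean at a set confidence after two filtering rounds, in either direction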;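 also: slope of fluorescence scaled to starting intensity during 10 to 20 s after thallium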
ROMK primary – ROMK potassium channel modulators, primary screen, cell-based, thallium flux, MLSMR library | Tet-inducible ROMK, thallium flux fluorescence; actives lie on both sides | AID 1918, 2009 | B-score at 10 µM | ATP-sensitive inward rectifier potassium channel 1 (Homo sapiens), P48048 | 130,000 tested, 2% active;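 active = signal ratio slope over the read window, or its plate-corrected B-score, at least 3 SD from the plate mean, either direction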;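 also: B-score of the F/F0 ratio slope over 7 to 12 s after thallium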
Target sequence (P48048 whole entry, looked up): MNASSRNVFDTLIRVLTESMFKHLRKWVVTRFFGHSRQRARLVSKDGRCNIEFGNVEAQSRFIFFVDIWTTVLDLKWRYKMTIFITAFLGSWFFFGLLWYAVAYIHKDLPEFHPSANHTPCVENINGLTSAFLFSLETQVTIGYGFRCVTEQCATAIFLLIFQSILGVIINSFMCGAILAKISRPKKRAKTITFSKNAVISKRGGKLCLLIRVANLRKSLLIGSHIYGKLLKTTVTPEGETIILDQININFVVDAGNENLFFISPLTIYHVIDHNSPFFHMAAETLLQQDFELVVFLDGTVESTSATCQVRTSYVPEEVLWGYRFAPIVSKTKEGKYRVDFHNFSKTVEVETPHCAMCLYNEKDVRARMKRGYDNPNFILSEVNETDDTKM
p47phox inh – p47phox/p22phox peptide binding inhibitors, primary screen, biochemical, uHTS, NADPH oxidase regulatory subunit; Neutrophil cytosol factor 1 (Homo sapiens), P14598; fluorescence polarization, 2 h; inhibition, % at 24.7 µM; 220,000 tested, 0.53% active; AID 1274, 2008;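 active = inhibition above about 30%, limit read from the data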;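 also: 0% = p47phox with labelled peptide and 100% = labelled peptide alone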
ROMK retest – ROMK channel modulator hit retest, confirmation, cell-based, thallium flux, duplicate, resupplied hits; shares compounds with ROMK primary; fluorescence ratio; active compounds read low; normalized thallium flux (F/F0 slope) at 10 µM; 3,000 tested, 54% active; AID 1917, 2009;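 active = Flux at 10 µM at least 3 SD below or above vehicle control mean in one or both replicates; inconclusive = no clear call, values can overlap the other calls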
An asterisk follows results filed as active; i = inactive; ? = inconclusive; / = no result shown. The list is not random: actives were taken first. Their share in the collection is about 5.8%.

SMILES	RBBP9 inhibitor	14-3-3 Bad inh	WT yeast gro inh	Cl transport mod	ROMK primary	p47phox inh	ROMK retest
CCOC(=O)c1[nH]c2ccc(OC)cc2c1NC(=O)OC	-3	3	14	-0.021	/	-8	?
O=c1c2cc(N3CCOCC3)ccc2[nH]c(=S)n1Cc1cccc(Cl)c1	-12	-18	17	/	/	-11	0.086
O=C(Nc1ccc(Oc2cccc(C(F)(F)F)c2)nc1)c1ccccc1	-8	3	/	-0.2	/	-4	/
CCCCOc1ccc(CC(=O)NO)cc1	-6	-4	2	-0.71	/	-2	0.081
O=C(COc1ccc(Cl)cc1[N+](=O)[O-])N1CCCCCC1	3	0	-13	-1.8	-1.8*	-3	?
O=c1cc(-c2ccccc2[N+](=O)[O-])oc2ccccc12	6	38	-9	-1.8	2.4*	-4	0.079
O=S(=O)(Nc1cccc(-c2nnco2)c1)c1ccc(Cl)cc1	2	-5	/	/	/	-6	/
O=C(Cn1cccc1C(=O)c1ccccc1)NCc1cccc(Cl)c1	0	-18	-6	0.48	0.28	-7	/
O=c1cc(CSCc2ccc(Cl)cc2)[nH]c(=O)[nH]1	-6	2	/	-0.061	/	-6	/
Cc1ccccc1NC(=O)CS(=O)(=O)c1cn(CC(=O)N2CCOCC2)c2ccccc12	0	-4	-11	0.13	2*	0	0.073
CCSc1nc2ccccc2c(=O)n1CCc1ccc(OC)c(OC)c1	5	-2	/	/	/	-15	0.082
CC(=O)N/N=C/c1cc(C)n(-c2ccc(Br)cc2)c1C	2	-3	31	-0.087	/	-5	/
C=C(C)CNC(=S)N1CCN(C(c2ccccc2)c2ccccc2)CC1	4	-5	55	-0.54	-0.3	-5	/
FC(F)(F)c1cc(-c2cccs2)nc2nc(N3CCOCC3)sc12	-14	0	10	-0.77	0.14	-3	/
CCOC(=O)c1ccc2nc(NC(=O)c3cccs3)sc2c1	-3	4	8	1.1	/	-4	0.074
Cc1ccc2[nH]c3c(N4CCN(Cc5ccc6c(c5)OCO6)CC4)ncnc3c2c1	-3	-6	-7	/	-3.8*	1	0.061*
Cc1ccc(S(=O)(=O)N2CCOCC2)cc1C(=O)NNC(=O)c1ccoc1C	9	-7	-12	0.047	-0.014	2	/
Clc1nc(CN2CCCCC2)nc2sc3c(c12)CCC3	2	-3	18	-0.32	-1	-8	/
O=c1c2c3c(sc2nc(N2CCNCC2)n1CCc1ccccc1)CCCCC3	-3	3	/	1.6	-0.41	-17	/
N#Cc1nc(N2CCCC2)nc(N2CCCC2)n1	1	0	-42	/	-3.4*	-1	0.063*
Cc1cccc(NC(=O)CCC(=O)OCC(=O)c2ccc(Oc3ccc([N+](=O)[O-])cc3)cc2)c1	-4	10	-6	0.92	0.37	-13	/
CCSc1nnc(NC(=O)C(CC)(C(F)(F)F)C(F)(F)F)s1	4	10	-2	-2.2	-0.91	-3	0.071
N#C/C(=C/c1cc(Br)cs1)C(=O)NCC1CCCO1 (stereo not drawn)	3	1	8	-0.16	/	-5	0.064*
COc1ccc(Nc2ncnc3scc(-c4ccc(OC)cc4)c23)cc1	-6	-1	72*	-1.2	-0.71	-21	0.066*
CN1CCN(C(=O)/C(C#N)=C/c2ccc(F)cc2)CC1	1	-5	-24	-0.19	-2.7*	-4	0.047*
SMILES	RBBP9 inhibitor	14-3-3 Bad inh	WT yeast gro inh	Cl transport mod	ROMK primary	p47phox inh	ROMK retest
CC1CCN(CCCNC(=O)c2ccc(CSCc3cccc(Cl)c3)o2)CC1	-5	-2	-1	0.64	-4.2*	-8	0.053*
COc1ccc(OC)c2[nH]c(=O)c(CCNC(=O)Cc3cccs3)cc12	-2	1	11	0.23	0.37	-8	/
CCc1nc2ccccc2c2nc3ccccc3n12	-7	10	11	-0.47	0.15	-15	/
Cc1cc(-c2csc(NC(=O)c3cc4ccccc4o3)n2)c(C)n1C	-12	3	8	0.72	/	-11	?
CCSc1nnc(NC(=O)C(C)(C(F)(F)F)C(F)(F)F)s1	-5	51	0	/	-3	-3	/
N#C/C(=C\c1ccccc1Cl)C(=O)NC(=O)Oc1ccccc1	-6	4	-4	-0.94	-4.3*	-18	0.046*
CCOC(=O)c1ccc(N2C(=O)c3n[nH]c(C)c3C2c2ccc(OC)c(OC)c2)cc1 (stereo not drawn)	-5	-6	-53	-1.4	/	-8	0.087
CCn1c(C)cs/c1=N\C(=S)Nc1ccccc1C	-9	-17	62*	0.0085	3.2*	-29	0.07
CC(C)CCN(C(=S)Nc1cccc(F)c1)C1CCN(C(C)C)CC1	-7	6	4	0.44	-1.3	/	/
O=C(NNC1=C(C(=O)C(F)(F)F)CCC1)c1cccnc1	-1	-18	11	1	0.3	-2	/
CNS(=O)(=O)c1ccc(NS(=O)(=O)c2ccccc2F)cc1	-2	-1	-3	0.018	-0.69	-4	/
O=C(CN1CCCC1)Nc1c2c(nc3ccccc13)N(Cc1ccccc1)CC2	10	84*	-11	/	-3.1*	-18	0.061*
CCn1c(C)cc(/C=C2/SC(=S)NC2=O)c1C	2	-3	21	-0.63	/	-9	/
O=C(Nc1ccc2c(c1)OCO2)C1CCN(C(=O)c2ccc(Br)cc2)CC1	-2	-9	5	0.55	-0.0044	-14	/
COc1ccc(CN2CCN(CC(O)Cn3c4ccccc4c4ccccc43)CC2)cc1 (stereo not drawn)	-9	-26	86	0.77	-3.6*	-4	0.06*
O=C(O)c1sccc1Oc1ccc(F)cc1[N+](=O)[O-]	-3	-2	19	-1.2	/	-5	/
Clc1ccc(CN2C3=NCCN3c3ccccc32)cc1Cl	6	-4	13	-0.16	-2.8*	-4	0.06*
CCCc1nn(C)c2c(=O)[nH]c(-c3cc(S(=O)(=O)Nc4ccc(NC(C)=O)cc4)ccc3OCC)nc12	3	-5	/	0.39	/	-2	/
